# In ChEMBL document CHEMBL4513216, “Probing the Open Global Health Chemical Diversity Library for Multistage-Active Starting Points for Next-Generation Antimalarials” (ACS Infect Dis, 2020):
# Experiment: Toxicity liver stage against HepG2, at 10uM
# Type: cell-based
# Design: test concentration 10 uM, cell line HepG2-A16-CD81EGFP
# Conditions: human, HepG2-A16-CD81EGFP cells; read-out: INHIBITION
# How it was run: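 Uninfected HepG2-A16-CD81EGFP cells, 3 × 10^3 per well, 1536-well, plated on prespotted compound at 10 μM final, parasite-free screening media added to match infected plates; puromycin 10 μM positive, DMSO 0.5% negative; run in parallel with 48 h PbLuc assay at 37 °C, 5% CO2; viability by CellTiter-Glo luminescence, normalized to controls.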
row,SMILES,cytotoxicity at 10 µM
1,COCC(=O)N[C@H](C)c1onc(-c2ccccc2)c1C(=O)O,0.179%
2,O=C(NC[C@H]1OC[C@@H](NC2CCC(F)(F)CC2)[C@@H]1O)Nc1ccccc1,4.11%
3,O=C(c1ccno1)N1CCOC[C@H](Oc2ccccc2)C1,-5.25%
4,CC[C@H]1CN(S(C)(=O)=O)CC[C@H]1CC(=O)NCCOC,2.55%
5,COCCCNc1c(-c2ccccc2)c(=O)c1=O,0.409%
6,COc1ccccc1-n1c(C)cc(CNC(=O)NC(C)C)c1C,3.49%
7,O=C(O)Cn1ccc(=O)c2cc(F)ccc21,-0.0342%
8,O=C(c1nc(Cc2c[nH]c3ccccc23)no1)N1CCCC1,7.76%
9,O=C(COc1ccc(F)cc1)N1CCCSCC1CN1CCOCC1 (stereo not given),-0.0603%
10,CSc1ncccc1C(=O)NCCC(O)c1cc(C)oc1C (stereo not given),1.95%
11,Cc1nc(C)n(CC2CN(S(C)(=O)=O)Cc3nccn3C2)n1 (stereo not given),-140%
12,Cc1cccc(CN2C[C@@H]3CCCO[C@@H]3[C@H](Nc3ccccn3)C2)n1,0.939%
13,COCCNC(=O)[C@H]1C[C@@H]2CCN(c3ncccn3)C[C@@H]2O1,-0.785%
14,Cc1ccc(N2CC[C@H]3OCC[C@@]3(C(=O)N3CCCO3)C2)nn1,-1.22%
15,COCC1CN(Cc2cccc(C#N)c2)Cc2nccn2C1 (stereo not given),-141%
16,COc1cccc2c1ccn2CCC(=O)N1CCC(C(=O)O)CC1,7.08%
17,CS(=O)(=O)N1CC[C@H]2C[C@@H](C(=O)N3CCOCC3)O[C@@H]2C1,2.28%
18,COc1cc(CNc2ccccc2Cl)ccc1OCC(=O)O,6.15%
19,COc1nsc2nc(C3CCCN3c3ncccn3)ccc12 (stereo not given),10.5%
20,Cc1cccc(C)c1Nc1noc2c1CN(C(=O)c1cn(C)cn1)CC2,12.9%
21,Cc1cncc(C2CCN(Cc3ccc(S(C)(=O)=O)cc3)CC2)n1,-1.03%
22,c1cnc(C2CCCN(Cc3ccsc3)C2)cn1 (stereo not given),-5.67%

row,SMILES,cytotoxicity at 10 µM
1,OCC(CO)N1CCCC(Cc2ccnc(Nc3ccccn3)c2)C1 (stereo not given),-13.5%
2,CC(=O)N1CCC2(CC1)CC(C(C)C)=NO2,8.74%
3,Cc1nnc(NC(=O)C2CSCN2C(=O)C2CCCC2)s1 (stereo not given),-17.1%
4,C[S+]([O-])CCNC(=O)N1CCSC(C)(C)C1 (stereo not given),-0.0105%
5,O=C(CCc1ccco1)NS(=O)(=O)N1CCOc2ccccc21,6.07%
6,CC(CN1CCOC1=O)NC(=O)c1cccc2cc[nH]c12 (stereo not given),6.2%
7,CCSc1ccc(NC(=O)NC2CCc3[nH]ncc3C2)cn1 (stereo not given),-3.27%
8,COc1ccccc1NC(=O)c1ccc(C)n1C,1.42%
9,Cc1cnn(CCNCC(=O)N2CCN(c3ncccn3)CC2)c1,-0.0264%
10,CC(Nc1ccc(C#N)cc1F)c1cccc(S(N)(=O)=O)c1 (stereo not given),-3.86%
11,Cc1cc(NC(=O)CNc2cccc(OC(F)F)c2C)n(C)n1,9.47%
12,N#Cc1ccc(NCCC(=O)N2CCCc3ccccc32)nc1,-1.33%
13,CCOc1cc(Cl)ccc1CNC(=O)N(C)CC(C)(C)O,-0.538%
14,O=C1CCN(C(=O)C2(c3ccc(F)cc3)CCCC2)CCN1,-8.27%
15,CCOCC(=O)NC1(c2nc(C)cs2)CCCC1,-12.7%
16,Cc1cccc(NC(=O)[C@@H]2CCCN2Cc2ccc(C#N)cc2F)n1,-5.64%
17,CN1CCC(N(Cc2ccccc2F)C(=O)NCc2ccncc2)CC1,-2.14%
18,CCC(CC)c1cc(CNC(=O)N2CCN(CC)CC2)on1,-3.26%
19,Cc1cccc(-c2noc(CNC(C)Cn3cc(C)cn3)n2)c1 (stereo not given),-2.87%
20,Cc1cn(-c2ccccc2)nc1NS(=O)(=O)c1cc(C(=O)O)ccc1Cl,13.1%
21,COc1ccccc1N1CCN(Cc2nc(C)c(C)o2)CC1,13.4%
22,Cc1nn(C)c(C)c1NC(=O)CNc1cccc(CC(F)(F)F)c1,-4.83%

row,SMILES,cytotoxicity at 10 µM
1,Cc1nc(C)c(CN(C)C2CCN(C(=O)OC(C)(C)C)CC2)s1,3.51%
2,Cc1nn(C)c(C)c1CC(=O)NCc1ccnc(OC2CCCC2)c1,-0.883%
3,COc1ccc(CN2CCNC(=O)CC2)cc1SC(F)(F)F,0.66%
4,COCCC(Cc1cccc(Br)c1)C(N)=O (stereo not given),8.42%
5,CCc1sc(C(=O)Nc2cnn(CCN(C)C)c2)cc1C,7.9%
6,Cc1nc(CN(C)C2CCN(Cc3cccc4cccnc34)C2)no1 (stereo not given),-11.5%
7,CC(C)OCCN1CCN(c2ccc(CN(C)C)cn2)CC1,-5.89%
8,CC(CNCC1(S(C)(=O)=O)CCOCC1)c1ccc(F)cc1 (stereo not given),-5.06%
9,COc1c(C(=O)N2CCC(CSc3ccccc3)C2)c(C)nn1C (stereo not given),25.6%
10,Cc1ccsc1CNC(=O)c1ccc(N2CCNC2=O)cc1,1.79%
11,Cc1nc(CN(C)C(=O)Nc2cnn(CC3CCCO3)c2)cs1 (stereo not given),5.53%
12,O=C(O)c1cc2c(nc1-c1ccncc1)CCN(Cc1ccoc1)CC2,-70.9%
13,COCC(=O)N1CCCC2(CCN(c3cncnc3)C2=O)C1 (stereo not given),-72.5%
14,c1cnc(NCC2Cn3nnc(-c4ccoc4)c3CO2)nc1 (stereo not given),-76.1%
15,O=C(c1ccco1)N1CCn2cc(CN3CCCC3)nc2C1,-78.9%
16,NC(=O)N1CCC2(CC1)CN(c1ncccn1)CCO2,-75.1%
17,CCNC(=O)c1c2c(N3CCN(C)CC3)ncnc2n2ccccc12,-74.8%
18,O=C(c1ccnnc1)N1CC[C@H]2C[C@H](c3ccncn3)O[C@@H]2C1,-71.8%
19,O=c1[nH][nH]cc1-c1ccnc(NCCN2CCCC2)n1,2.89%
20,Cc1ccsc1CN1CCC(c2nnc(Cn3cccn3)n2C)CC1,-2.97%
21,CC(C)=CCN1CCC(c2nnc(CN3CCN(C)CC3)n2C)CC1,-7.54%
22,O=C(Cn1ncc(N2CCNCC2)cc1=O)NCCc1ccc(F)cc1,0.342%

row,SMILES,cytotoxicity at 10 µM
1,O=C(CSc1ccccn1)N1CCC(OCc2cccnc2)CC1,-3.84%
2,c1ccc(CN2CCN(C3CCOC4(CCOCC4)C3)CC2)nc1 (stereo not given),-0.971%
3,O=C(O)c1ccccc1-c1c(-c2ccccc2)ncn1CC1CCCO1 (stereo not given),2.84%
4,CCOC(=O)CC1CCCCN1C(=O)c1cnc(C)cn1 (stereo not given),0.957%
5,CCCN(CCc1ccccc1)c1ncnc2oc(C)nc12,8.74%
6,c1cncc(OCc2nc(C3CC3)nn2-c2ccc3c(c2)OCCO3)c1,2.4%
7,c1cc2c(cc1CN1CCCC3(CCOC3)C1)OCO2 (stereo not given),0.447%
8,CC(C)c1noc(C2CCCN2C(=O)CN2CCc3ccccc32)n1 (stereo not given),-8.76%
9,COc1ccc(C(=O)C2CCCN(c3cnccn3)C2)c(C)c1 (stereo not given),-2.69%
10,CCc1ccc2nc(C)cc(C(=O)N3C[C@H]4CCC[C@@]4(CO)C3)c2c1,-2.37%
11,Cc1cc(NC(C)c2csc(C)n2)n2nc(C)c(C)c2n1 (stereo not given),5.32%
12,CCc1ccc(OCC(=O)N2CCN(CC)CC2)cc1,6.15%
13,COCCN(Cc1ccncc1)C(=O)C1COc2c(cccc2OC)C1 (stereo not given),-14.6%
14,CCc1ccc(CN(C)C(=O)c2cnc3c(c2)nc(N)n3CC)nc1,-5.55%
15,O=C(c1cc2ccccc2s1)N1CCC(C(=O)O)(n2cccn2)CC1,11.3%
16,Cn1ccnc1C1c2nc[nH]c2CCN1Cc1cccnc1 (stereo not given),0.0371%
17,Cc1nn(C)c(C)c1CCC(=O)N1CCCOC(Cn2cccn2)C1 (stereo not given),-2.86%
18,COc1ccc(C2CC(=O)Nc3c2nc2n3CCCC2)cc1O (stereo not given),-2.53%
19,Cc1nccn1-c1cccc(C2CCCN2S(=O)(=O)c2cn(C)cn2)n1 (stereo not given),7.99%
20,CC(C)c1nc(CN2CCCN(c3nccs3)CC2)no1,-11.5%
21,OC1(CN2CCOC(CNc3cccnn3)C2)CCCCC1 (stereo not given),-4.67%
22,Cc1ccc(CNC(=O)N(C)Cc2cnn(C)c2)s1,-11.2%

row,SMILES,cytotoxicity at 10 µM
1,CCCc1n[nH]c(C2CN(C(=O)CCc3cscn3)CCO2)n1 (stereo not given),-1.63%
2,Cc1nc(-c2ccsc2)ccc1C(=O)NCCCN1CCOCC1,-13.9%
3,Cc1cc(NC(=O)CN2CCn3c(nnc3C3CC3)C2)on1,-9.92%
4,CCc1n[nH]c(C2CN(C(=O)c3ccc(Cl)cn3)CCO2)n1 (stereo not given),-18.3%
5,CS(=O)(=O)NC1CCCN(C(=O)NCc2ccccc2Cl)C1 (stereo not given),-12.8%
6,CCn1cc(CN2CCCN(C(=O)c3cc(C)no3)CC2)cn1,3.22%
7,Cc1cc(NC(=O)CCN2CCn3c(C)nnc3C2)no1,6.69%
8,Cc1n[nH]c(=O)c2c(NC(=O)CN3CCOCC3C)oc(C)c12 (stereo not given),-0.219%
9,CCn1cc(NC(=O)NCC(O)CN2CCc3ccccc3C2)cn1 (stereo not given),-4.33%
10,CC(=O)Nc1nc(C(=O)N2CCCC2Cn2cc(C)cn2)cs1 (stereo not given),7.07%
11,Cc1n[nH]c(C2CN(C(=O)c3cnc[nH]3)CCO2)n1 (stereo not given),-0.265%
12,c1cc(OCc2ccc3c(c2)OCCO3)ccc1CNC1CC1,-0.73%
13,Cc1ncsc1CN1C[C@H](C(=O)N2CCCO2)[C@@H]2CCO[C@@H]2C1,-11.6%
14,CN(C)C(=O)CO[C@H]1CN(Cc2ccc(F)cc2)[C@@H]2CCCO[C@H]12,-22.3%
15,Cc1ccc(CN2CC[C@H]3[C@H](CC(Cn4cccn4)N3C)C2)s1 (stereo not given in full),6.66%
16,CN(C)C(=O)[C@H]1C[C@H]2OCC[C@H]2N(Cc2ccc3ccccc3n2)C1,-55.9%
17,c1ccc(CN2CCc3ncnc(-c4cccnc4)c3CC2)nc1,-75.7%
18,CN(Cc1ccco1)C[C@H]1OC[C@@H]2CCN(Cc3cccs3)C[C@@H]21,8.11%
19,Cc1ccc(N2CCO[C@H]3CN(Cc4nccs4)C[C@H]32)nn1,-94.7%
20,O=C(NC1CC1)[C@H]1C[C@H]2OCC[C@H]2N(CC2CCOCC2)C1,2.98%
21,O=C(CO)N1C[C@@H]2CC[C@H]1CN(C1Cc3ccccc3C1)C2,-11.3%
22,CCCn1nccc1NC(=O)CN1CCCC1c1cccn1C (stereo not given),-5.76%
